# Results of several laboratories.
# Compare with care: the assays were run in different laboratories.
# gag-pol protease: Gag-Pol polyprotein, protease (gag-pol, Human immunodeficiency virus type 1 group M subtype B, UniProt P04585)
# F2: Prothrombin (F2, Homo sapiens, UniProt P00734)
# CES1: Liver carboxylesterase 1 (CES1, Homo sapiens, UniProt P23141)
# KCNH2: Voltage-gated inwardly rectifying potassium channel KCNH2 (KCNH2, Homo sapiens, UniProt Q12809)
Structure (SMILES),target,assay,setting,quantity,result
COc1ccc(S(=O)(=O)N(CC(C)C)C[C@@H](O)[C@H](Cc2ccccc2)NC(=O)O[C@@H]2CCC[C@@]23CCO[C@@H](c2cc(OC)cc(OC)c2)C3)cc1,gag-pol protease,"enzyme activity, inhibitor",,Ki,0.0355 µM
CCOC(=O)c1ccc(OC(=O)CCCCCN=C(N)N)cc1,F2,"enzyme activity, inhibitor",,IC50,0.588 µM
COc1c2c(cc3c1-c1c(cc4c(c1OC)OCO4)C[C@H](C)[C@H](C)C3)OCO2,CES1,"enzyme activity, inhibitor",,IC50,1.4 µM
COc1ccc(S(=O)(=O)N(CC(C)C)C[C@@H](O)[C@H](Cc2ccccc2)NC(=O)O[C@@H]2CCC[C@@]23CCO[C@@H](c2ccccc2)C3)cc1,gag-pol protease,"enzyme activity, inhibitor",,Ki,0.051 µM
COCCC(=O)N[C@@H](CCC(N)=O)C(=O)N[C@@H](Cc1ccccc1)C(=O)N[C@@H](CCCNC(=N)N)C(=O)c1nc2ccccc2s1,F2,cell-free assay,,Ki,> 10 µM
NC[C@H](O)c1ccc(O)c(O)c1,"tlpQ (Pseudomonas aeruginosa, UniProt Q9I0I4)","binding, ITC",,Kd,> 1000 µM
O=c1c2cc(Cl)ccc2[nH]c(=S)n1Cc1cccnc1,KCNH2,"ion current, inhibitor, patch clamp",pH 7.4,IC50,> 10 µM
CC(C)=CCC[C@](C)(O)[C@H]1CC[C@]2(C)[C@@H]1[C@H](O)C[C@@H]1[C@@]3(C)CC[C@H](O)C(C)(C)[C@@H]3[C@@H](O[C@@H]3O[C@H](CO)[C@@H](O)[C@H](O)[C@H]3O)C[C@]12C,"Aldo-keto reductase family 1 member B10 (AKR1B10, Homo sapiens, UniProt O60218)","binding, BLI",,Kd,3.19 µM
COc1ccc(S(=O)(=O)N(CC(C)C)C[C@@H](O)[C@H](Cc2ccccc2)NC(=O)O[C@H]2CCC[C@@]23CCO[C@@H](c2cccc(OC)c2)C3)cc1,gag-pol protease,"enzyme activity, inhibitor",,Ki,1.08 µM
N=C(N)NCCC[C@H](NC(=O)[C@H](Cc1ccccc1)NC(=O)[C@H](CCC(N)=O)NC(=O)OCc1ccccc1)C(=O)c1nccs1,F2,cell-free assay,,Ki,0.994 µM
C=CCc1ccc(O)c(-c2cc(CC=C)ccc2O)c1,CES1,"enzyme activity, inhibitor",,IC50,0.39 µM
O=c1c2cc(Cl)ccc2[nH]c(=S)n1Cc1ccc(-c2nnn[nH]2)nc1,KCNH2,"ion current, inhibitor, patch clamp",pH 7.4,IC50,> 10 µM
CC(=O)c1c(C)c2cnc(Nc3ccc(C4CCN(CCS(C)(=O)=O)CC4)cn3)nc2n(C2CCCC2)c1=O,KCNH2,"ion current, inhibitor",,IC50,> 30 µM
COc1ccc(S(=O)(=O)N(CC(C)C)C[C@@H](O)[C@H](Cc2ccccc2)NC(=O)O[C@@H]2CCC[C@@]23CCO[C@@H](c2ccccc2OC)C3)cc1,gag-pol protease,"enzyme activity, inhibitor",,Ki,0.0167 µM
COc1cc2c(cc1OC)CN(CCc1ccc(NC(=O)c3cccc4c(=O)c5cccc(OC)c5[nH]c34)cc1)CC2,"5-hydroxytryptamine receptor 1B (HTR1B, Homo sapiens, UniProt P28222)",cell-free assay,,Ki,> 10 µM
